Source: ChEMBL document CHEMBL1141640, “Cyclic guanidines as dual 5-HT5A/5-HT7 receptor ligands: optimising brain penetration” (Bioorg Med Chem Lett, 2008)

How the values were obtained:
[1] = target: T1, 5-hydroxytryptamine receptor 5A (Homo sapiens, UniProt P47898); assay: Binding affinity to human 5HT5A receptor
[2] = Distribution coefficient, log D of the compound; format: physicochemical; settings: octanol/water
How it was run: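 Lipophilicity reported as log D at pH 7.4 (log D7.4), measured alongside the guanidine pKa.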

[3] = Dissociation constant, pKa of the compound; format: physicochemical
[4] = target: T2, 5-hydroxytryptamine receptor 1A (Homo sapiens, UniProt P08908); assay: Binding affinity to 5HT1A receptor
T2 sequence (P08908 whole entry): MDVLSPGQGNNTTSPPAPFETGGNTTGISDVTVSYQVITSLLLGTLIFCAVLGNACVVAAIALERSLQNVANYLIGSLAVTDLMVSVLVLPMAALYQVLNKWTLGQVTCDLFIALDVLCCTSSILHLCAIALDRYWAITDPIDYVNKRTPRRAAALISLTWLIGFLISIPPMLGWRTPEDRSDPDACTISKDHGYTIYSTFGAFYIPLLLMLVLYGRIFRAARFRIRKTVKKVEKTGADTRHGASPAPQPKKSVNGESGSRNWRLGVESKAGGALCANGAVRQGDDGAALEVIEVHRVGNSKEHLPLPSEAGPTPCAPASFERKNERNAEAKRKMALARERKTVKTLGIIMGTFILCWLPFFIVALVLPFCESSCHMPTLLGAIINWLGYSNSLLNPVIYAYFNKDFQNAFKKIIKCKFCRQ

[5] = target: 5-hydroxytryptamine receptor 7 (Homo sapiens, UniProt P34969); assay: Binding affinity to human 5HT7 receptor
Sequence of 5-hydroxytryptamine receptor 7 (P34969 whole entry): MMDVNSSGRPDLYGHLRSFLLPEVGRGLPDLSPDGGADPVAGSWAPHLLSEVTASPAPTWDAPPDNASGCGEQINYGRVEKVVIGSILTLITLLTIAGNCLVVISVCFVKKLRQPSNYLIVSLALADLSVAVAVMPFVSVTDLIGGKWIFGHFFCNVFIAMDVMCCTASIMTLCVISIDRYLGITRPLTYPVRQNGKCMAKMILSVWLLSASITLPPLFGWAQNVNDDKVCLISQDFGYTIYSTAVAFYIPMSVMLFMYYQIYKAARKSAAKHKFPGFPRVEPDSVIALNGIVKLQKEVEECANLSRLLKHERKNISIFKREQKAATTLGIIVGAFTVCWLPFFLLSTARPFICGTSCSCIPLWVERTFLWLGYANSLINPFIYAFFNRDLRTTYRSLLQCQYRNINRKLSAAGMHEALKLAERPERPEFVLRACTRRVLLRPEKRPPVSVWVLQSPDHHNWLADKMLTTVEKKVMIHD

[6] = Selectivity for human 5HT5A receptor over 5HT6 receptor
[7] = target: 5-hydroxytryptamine receptor 1D (Homo sapiens, UniProt P28221); assay: Binding affinity to 5HT1D receptor
Sequence of 5-hydroxytryptamine receptor 1D (P28221 whole entry): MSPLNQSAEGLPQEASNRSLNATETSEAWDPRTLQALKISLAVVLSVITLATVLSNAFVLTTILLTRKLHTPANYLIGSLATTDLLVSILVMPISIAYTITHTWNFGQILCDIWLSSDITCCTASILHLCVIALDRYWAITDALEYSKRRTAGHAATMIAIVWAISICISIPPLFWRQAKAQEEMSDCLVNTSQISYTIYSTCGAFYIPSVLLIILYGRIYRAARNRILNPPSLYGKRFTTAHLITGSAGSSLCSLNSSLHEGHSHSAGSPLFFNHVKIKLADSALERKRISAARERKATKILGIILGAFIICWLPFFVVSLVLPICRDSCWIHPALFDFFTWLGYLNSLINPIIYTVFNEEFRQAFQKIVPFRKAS

[8] = Selectivity for human 5HT5A receptor over 5HT3 receptor
[9] = target: T3, 5-hydroxytryptamine receptor 2C (Homo sapiens, UniProt P28335); assay: Binding affinity to 5HT2C receptor
T3 sequence (P28335 whole entry): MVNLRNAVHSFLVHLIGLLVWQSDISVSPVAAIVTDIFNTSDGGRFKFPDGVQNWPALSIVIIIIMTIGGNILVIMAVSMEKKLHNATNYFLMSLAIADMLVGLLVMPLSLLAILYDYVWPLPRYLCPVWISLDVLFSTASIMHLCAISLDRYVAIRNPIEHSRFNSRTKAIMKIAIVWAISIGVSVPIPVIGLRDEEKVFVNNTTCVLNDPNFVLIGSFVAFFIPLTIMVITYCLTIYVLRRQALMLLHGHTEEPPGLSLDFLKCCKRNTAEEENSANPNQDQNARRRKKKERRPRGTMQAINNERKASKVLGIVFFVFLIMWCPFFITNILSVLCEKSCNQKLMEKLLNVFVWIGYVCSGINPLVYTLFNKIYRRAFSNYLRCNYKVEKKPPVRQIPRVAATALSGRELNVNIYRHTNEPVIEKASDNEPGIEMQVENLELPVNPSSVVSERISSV

[10] = Selectivity for human 5HT5A receptor over 5HT2A receptor
[11] = Ratio of drug level in brain to plasma in mouse at 6.6 mg/kg, po; format: ADME, organism-based; design: dose 6.6 mg/kg, route oral
How it was run: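 Mouse pharmacokinetic study with a single oral (po) dose of 6.6 mg/kg. Drug levels were measured in brain and in plasma, and the brain/plasma ratio was taken from these.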

[12] = Volume of distribution at steady state in mouse at 5 mg/kg, iv; format: ADME, organism-based; design: dose 5 mg/kg, route intravenous; settings: in vivo, read-out: Vdss
[13] = Cmax in mouse at 6.6 mg/kg, po; format: ADME, organism-based; design: dose 6.6 mg/kg, route oral; settings: in vivo
[14] = Half life in mouse at 5 mg/kg, iv; format: ADME, organism-based; design: dose 5 mg/kg, route intravenous; settings: in vivo
[15] = Oral bioavailability in mouse at 6.6 mg/kg; format: ADME, organism-based; settings: in vivo
[16] = Clearance in mouse at 5 mg/kg, iv; format: ADME, organism-based; design: dose 5 mg/kg, route intravenous; settings: in vivo
[17] = target: T1, 5-hydroxytryptamine receptor 5A; assay: Antagonist activity at human 5HT5A receptor by [35S]GTP-gamma-S binding assay; format: functional; settings: read-out: pA2 (converted)
How it was run: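 Functional antagonism at human 5-HT5A receptor measured by [35S]GTPγS binding; potency reported as pA2.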

[18] = Tmax in mouse at 6.6 mg/kg, po; format: ADME, organism-based; design: dose 6.6 mg/kg, route oral; settings: in vivo
Brain = assay: Drug level in mouse brain at 6.6 mg/kg, po; format: ADME, organism-based; design: dose 6.6 mg/kg, route oral; settings: in vivo, read-out: Drug uptake
[19] = Oral bioavailability in mouse at 10 mg/kg; format: ADME, organism-based; settings: in vivo
[20] = Tmax in mouse at 10 mg/kg, po; format: ADME, organism-based; design: dose 10 mg/kg, route oral; settings: in vivo
[21] = Cmax in mouse at 10 mg/kg, po; format: ADME, organism-based; design: dose 10 mg/kg, route oral; settings: in vivo
Histamine H1 receptor = Histamine H1 receptor (Homo sapiens, UniProt P35367); assay: Binding affinity to histamine H1 receptor
Sequence of Histamine H1 receptor (P35367 whole entry): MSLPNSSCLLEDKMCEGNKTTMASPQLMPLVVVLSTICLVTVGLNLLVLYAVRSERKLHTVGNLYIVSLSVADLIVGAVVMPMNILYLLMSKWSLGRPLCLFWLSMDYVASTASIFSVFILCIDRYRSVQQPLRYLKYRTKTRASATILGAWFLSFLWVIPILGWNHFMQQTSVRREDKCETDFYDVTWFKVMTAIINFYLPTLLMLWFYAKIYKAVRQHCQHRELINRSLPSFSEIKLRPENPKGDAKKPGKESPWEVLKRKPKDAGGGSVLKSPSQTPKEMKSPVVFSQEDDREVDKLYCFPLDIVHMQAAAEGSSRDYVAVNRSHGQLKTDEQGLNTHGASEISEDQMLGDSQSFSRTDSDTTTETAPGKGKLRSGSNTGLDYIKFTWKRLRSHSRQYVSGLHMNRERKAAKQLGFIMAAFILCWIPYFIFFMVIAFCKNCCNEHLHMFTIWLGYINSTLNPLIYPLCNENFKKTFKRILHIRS

T1 sequence (P47898 whole entry): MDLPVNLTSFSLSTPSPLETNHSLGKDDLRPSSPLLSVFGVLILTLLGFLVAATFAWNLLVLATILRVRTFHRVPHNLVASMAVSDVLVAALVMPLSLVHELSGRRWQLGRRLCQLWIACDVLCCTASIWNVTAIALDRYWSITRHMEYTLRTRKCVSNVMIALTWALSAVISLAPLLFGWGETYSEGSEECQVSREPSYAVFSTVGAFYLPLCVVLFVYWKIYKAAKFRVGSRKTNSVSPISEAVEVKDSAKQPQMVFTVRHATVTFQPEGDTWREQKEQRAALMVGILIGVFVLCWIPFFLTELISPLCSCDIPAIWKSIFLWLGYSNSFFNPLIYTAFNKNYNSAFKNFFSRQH

Row | Compound | Ki ([1]; read-out: Ki) [nM] | logD [2] | pKa [3] | Ki [4] [nM] | Ki [5] [nM] | Selectivity ratio [6] | Ki [7] [nM] | Selectivity ratio [8] | Ki [9] [nM] | Selectivity ratio [10] | further results
1 | CCNC1=Nc2ccccc2C(C)N1 (centres undefined) | 196 | -0.9 | 10.8 |  |  |  |  |  |  |  | 
2 | CC1NC(NCCF)=Nc2ccccc21 (centres undefined) | 397 |  |  |  |  |  |  |  |  |  | 
3 | CC1NC(NCC(F)F)=Nc2cccc(Cl)c21 (centres undefined) |  | 1.5 | 8.9 | 85 | 33.3 | > 30 | 1370 | > 30 | 401 | > 30 | Kp [11]: 4; Vd [12]: 3.6 L/kg; Cmax [13]: 740 ng/mL; half-life [14]: 1.4 h; bioavailability [15]: 36%; clearance [16]: 31 mL/min/kg; Kb [17]: 38.9 nM; Tmax [18]: 0.25 h; concentration (Brain): > 1000 nM
4 | CC1NC(N)=Nc2cccc(Cl)c21 (centres undefined) |  | 0 | 9.9 |  |  |  |  |  |  |  | bioavailability [19]: 59%; Vd [12]: 9 L/kg; half-life [14]: 4 h; Ki ([1]; read-out: Log Ki (converted)): 5.01 nM; clearance [16]: 30 mL/min/kg; Kb [17]: 3.16 nM; Tmax [20]: 0.75 h; Cmax [21]: 660 ng/mL
5 | C[C@H]1NC(NCC(F)F)=Nc2cccc(Cl)c21 | 1470 |  |  |  |  |  |  |  |  |  | 
6 | CC1NC(NCC(F)F)=Nc2ccc(Cl)c(Cl)c21 (centres undefined) |  | 2.7 | 8.5 | 124 | 23.3 | > 30 | 630 | > 30 | 162 | > 30 | Ki (Histamine H1 receptor): 18.3 nM
7 | C[C@H]1NC(N)=Nc2cccc(Cl)c21 | 415 |  |  |  |  |  |  |  |  |  | 
8 | CC1NC(NC2CCCCN(C)C2=O)=Nc2ccccc21 (centres undefined) | 279 | -0.1 |  |  |  |  |  |  |  |  | 
9 | COc1cccc2c1N=C(NCC(F)F)NC2C (centres undefined) |  | -0.5 | 10.2 | 53 | 38.9 | > 30 | 747 | > 30 | 1660 | > 30 | 

Now from value to compound, other results behind:

Row | Ki ([1]; read-out: Ki) [nM] | logD [2] | pKa [3] | Ki [4] [nM] | Ki [5] [nM] | Selectivity ratio [6] | Ki [7] [nM] | Selectivity ratio [8] | Ki [9] [nM] | Selectivity ratio [10] | Compound | further results
10 | 163 | -0.6 |  |  |  |  |  |  |  |  | CC1NC(NC[C@H]2CCCO2)=Nc2ccccc21 (some centres undefined) | 
11 | 124 | 1.3 |  |  |  |  |  |  |  |  | CC1NC(NCCC2CCCCC2)=Nc2ccccc21 (centres undefined) | 
12 | 33.4 | 3 | 7.8 | 87 | 366 | > 30 | > 10000 | > 30 | 675 | > 30 | CC1NC(NCC(F)F)=Nc2c(Cl)ccc(Cl)c21 (centres undefined) | 
13 | 122 | -0.6 |  |  |  |  |  |  |  |  | CC1NC(NC2CCC2)=Nc2ccccc21 (centres undefined) | 
14 | 176 | -0.3 |  |  |  |  |  |  |  |  | CCOCCCNC1=Nc2ccccc2C(C)N1 (centres undefined) | 
15 | 1.8 | 2.7 | 8.5 | 75 | 7.7 | > 30 | 233 | > 30 | 121 | > 30 | C[C@@H]1NC(NCC(F)F)=Nc2ccc(Cl)c(Cl)c21 | Ki (Histamine H1 receptor): 2.6 nM
